Reference: ChEMBL document CHEMBL3102806, “1,2,4-Triazole/oxime hybrids as new strategy for nitric oxide donors: Synthesis, anti-inflammatory, ulceroginicity and antiproliferative activities” (Eur J Med Chem, 2014)

What was measured:
Type in all cases: functional
CCRF-CEM = experiment: Growth inhibition of human CCRF-CEM cells after 48 hrs by sulforhodamine B assay
Method in brief: (§1)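 NCI full ~60 cell line panel. Five 10-fold concentrations from 10^-4 to 10^-8 M, 48 h continuous exposure, SRB protein read-out. Time-zero, control and treated absorbances give percentage growth. GI50 is the concentration where [(Ti−Tz)/(C−Tz)]×100 = 50; TGI is where Ti = Tz; LC50 is where [(Ti−Tz)/Tz]×100 = −50.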

HL-60(TB) = experiment: Growth inhibition of human HL-60(TB) cells after 48 hrs by sulforhodamine B assay; conditions: HL-60, 48 h
Method in brief: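 NCI 60-cell panel protocol: cells exposed continuously for 48 h to five 10-fold dilutions from 10^-4 to 10^-8 M. Growth estimated by SRB protein staining with time-zero, untreated-control and treated absorbances. Percentage growth computed at each level, and GI50 taken as the concentration giving a 50% lower net protein increase than control cells.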

T47D = experiment: Growth inhibition of human T47D cells after 48 hrs by sulforhodamine B assay
Method in brief: (§2)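 NCI 60-cell-line panel, five-dose run at 10-fold dilutions from 10^-4 to 10^-8 M, 48 h continuous exposure. Viability by SRB protein stain. Percent growth is taken from time-zero, untreated-control and treated absorbances. GI50 is the concentration giving a 50% lower net protein increase than in control cells. TGI is taken at Ti = Tz, LC50 at a 50% loss of initial protein.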

MDA-MB-231 = experiment: Growth inhibition of human MDA-MB-231 cells after 48 hrs by sulforhodamine B assay; conditions: MDA-MB-231, 48 h
Method in brief: (§3)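 NCI 60-cell-line panel (nine tumour subpanels), five-dose format: 10-fold dilutions from 10^-4 to 10^-8 M, 48 h continuous exposure, SRB protein stain. Percent growth at each level is derived from time-zero, untreated control and treated absorbances. GI50 is the concentration where [(Ti−Tz)/(C−Tz)]×100 = 50. Values outside the tested range are reported as above or below the limit.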

[1] = Growth inhibition of human Hs 578T cells after 48 hrs by sulforhodamine B assay; method in brief: as §1
MCF7 = experiment: Growth inhibition of human MCF7 cells after 48 hrs by sulforhodamine B assay; conditions: MCF7, 48 h; method in brief: as §3
[2] = Growth inhibition of human UO31 cells after 48 hrs by sulforhodamine B assay; conditions: UO-31, 48 h; method in brief: as §2
PC-3 = experiment: Growth inhibition of human PC3 cells after 48 hrs by sulforhodamine B assay; conditions: PC-3, 48 h; method in brief: as §3
[3] = Growth inhibition of human RXF393 cells after 48 hrs by sulforhodamine B assay; conditions: RXF 393, 48 h; method in brief: as §3
CAKI-1 = experiment: Growth inhibition of human CAKI-1 cells after 48 hrs by sulforhodamine B assay; conditions: CAKI-1, 48 h; method in brief: as §1
A498 = experiment: Growth inhibition of human A498 cells after 48 hrs by sulforhodamine B assay; conditions: A498, 48 h; method in brief: as §1
[4] = Growth inhibition of human OVCAR5 cells after 48 hrs by sulforhodamine B assay; conditions: OVCAR-5, 48 h; method in brief: as §3
[5] = Growth inhibition of human OVCAR4 cells after 48 hrs by sulforhodamine B assay; conditions: OVCAR-4, 48 h; method in brief: as §3
IGROV-1 = experiment: Growth inhibition of human IGROV1 cells after 48 hrs by sulforhodamine B assay; conditions: IGROV-1, 48 h; method in brief: as §1
UACC-62 = experiment: Growth inhibition of human UACC62 cells after 48 hrs by sulforhodamine B assay; conditions: UACC-62, 48 h; method in brief: as §2
[6] = Growth inhibition of human UACC257 cells after 48 hrs by sulforhodamine B assay; conditions: UACC-257, 48 h; method in brief: as §2
SK-MEL-5 = experiment: Growth inhibition of human SK-MEL-5 cells after 48 hrs by sulforhodamine B assay; conditions: SK-MEL-5, 48 h; method in brief: as §2
SK-MEL-2 = experiment: Growth inhibition of human SK-MEL-2 cells after 48 hrs by sulforhodamine B assay; conditions: SK-MEL-2, 48 h; method in brief: as §2
MDA-MB-435 = experiment: Growth inhibition of human MDA-MB-435 cells after 48 hrs by sulforhodamine B assay; conditions: MDA-MB-435, 48 h; method in brief: as §3
U-251 = experiment: Growth inhibition of human U251 cells after 48 hrs by sulforhodamine B assay; conditions: U-251, 48 h; method in brief: as §2
SW-620 = experiment: Growth inhibition of human SW620 cells after 48 hrs by sulforhodamine B assay; conditions: SW-620, 48 h; method in brief: as §2
[7] = Growth inhibition of human HCC2998 cells after 48 hrs by sulforhodamine B assay; conditions: HCC 2998, 48 h; method in brief: as §1
HCT-116 = experiment: Growth inhibition of human HCT116 cells after 48 hrs by sulforhodamine B assay; conditions: HCT-116, 48 h; method in brief: as §1
COLO 205 = experiment: Growth inhibition of human COLO205 cells after 48 hrs by sulforhodamine B assay; conditions: COLO 205, 48 h; method in brief: as §1
NCI-H522 = experiment: Growth inhibition of human NCI-H522 cells after 48 hrs by sulforhodamine B assay; conditions: NCI-H522, 48 h; method in brief: as §3
[8] = Growth inhibition of human HOP92 cells after 48 hrs by sulforhodamine B assay; conditions: HOP-92, 48 h; method in brief: as §1
[9] = read-out: LC50 (the source's name)

Q: Which results are given for COc1ccc(-c2nnc(SCC(=O)Nc3ccc(/C(C)=N/O)cc3)n2-c2ccccc2)cc1OC?
A: GI50 (CCRF-CEM): > 100 µM; TGI (CCRF-CEM): > 100 µM; CC50 (CCRF-CEM; [9]): > 100 µM; GI50 (HL-60(TB)): > 100 µM; TGI (HL-60(TB)): > 100 µM; CC50 (HL-60(TB); [9]): > 100 µM; GI50 (T47D): 9.45 µM; TGI (T47D): > 100 µM; CC50 (T47D; [9]): > 100 µM; GI50 (MDA-MB-231): 4.26 µM; TGI (MDA-MB-231): 23.8 µM; CC50 (MDA-MB-231; [9]): > 100 µM; GI50 [1]: 3.75 µM; TGI [1]: > 100 µM; CC50 [1, 9]: > 100 µM; GI50 (MCF7): > 100 µM; TGI (MCF7): > 100 µM; CC50 (MCF7; [9]): > 100 µM; GI50 [2]: > 100 µM; TGI [2]: > 100 µM; CC50 [2, 9]: > 100 µM; GI50 (PC-3): > 100 µM; TGI (PC-3): > 100 µM; CC50 (PC-3; [9]): > 100 µM; GI50 [3]: 2.56 µM; TGI [3]: 7.11 µM; CC50 [3, 9]: > 100 µM; GI50 (CAKI-1): > 100 µM; TGI (CAKI-1): > 100 µM; CC50 (CAKI-1; [9]): > 100 µM; GI50 (A498): 2.72 µM; TGI (A498): 46.1 µM; CC50 (A498; [9]): > 100 µM; GI50 [4]: > 100 µM; TGI [4]: > 100 µM; CC50 [4, 9]: > 100 µM; GI50 [5]: > 100 µM; TGI [5]: > 100 µM; CC50 [5, 9]: > 100 µM; GI50 (IGROV-1): 3.74 µM; TGI (IGROV-1): 29.4 µM; CC50 (IGROV-1; [9]): > 100 µM; GI50 (UACC-62): > 100 µM; TGI (UACC-62): > 100 µM; CC50 (UACC-62; [9]): > 100 µM; GI50 [6]: > 100 µM; TGI [6]: > 100 µM; CC50 [6, 9]: > 100 µM; GI50 (SK-MEL-5): > 100 µM; TGI (SK-MEL-5): > 100 µM; CC50 (SK-MEL-5; [9]): > 100 µM; GI50 (SK-MEL-2): 5.04 µM; TGI (SK-MEL-2): 28.8 µM; CC50 (SK-MEL-2; [9]): > 100 µM; GI50 (MDA-MB-435): > 100 µM; TGI (MDA-MB-435): > 100 µM; CC50 (MDA-MB-435; [9]): > 100 µM; GI50 (U-251): 3.62 µM; TGI (U-251): 19.6 µM; CC50 (U-251; [9]): > 100 µM; GI50 (SW-620): > 100 µM; TGI (SW-620): > 100 µM; CC50 (SW-620; [9]): > 100 µM; GI50 [7]: > 100 µM; TGI [7]: > 100 µM; CC50 [7, 9]: > 100 µM; GI50 (HCT-116): 11.3 µM; TGI (HCT-116): > 100 µM; CC50 (HCT-116; [9]): > 100 µM; GI50 (COLO 205): > 100 µM; TGI (COLO 205): > 100 µM; CC50 (COLO 205; [9]): > 100 µM; GI50 (NCI-H522): 21.4 µM; TGI (NCI-H522): > 100 µM; CC50 (NCI-H522; [9]): > 100 µM; GI50 [8]: 2.12 µM; TGI [8]: 6.42 µM; CC50 [8, 9]: > 100 µM
